The source made the active and inactive calls. The calls are words filed in the database; no cut-off is given here.
Legend:
[1] = system: L6; experiment: Cytotoxicity against rat L6 cells after 6 days using alamar blue staining based fluorescence assay; type: cell-based; conditions: L6, 144 h
Outline: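 Rat skeletal muscle L6 cells seeded at 1 × 10⁴ ml⁻¹ in medium containing graded compound concentrations and held 6 days at 37 °C. Alamar Blue then added, with fluorescence read after a further 8 h.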

[2] = system: Trypanosoma brucei; experiment: Antitrypanosomal activity against Trypanosoma brucei 427 bloodstream forms assessed as inhibition of parasite growth incubated for 48 hrs by hemocytometry; type: functional, organism-based
[3] = system: Trypanosoma cruzi; experiment: Antitrypanosomal activity against Trypanosoma cruzi CL Brener clone epimastigotes assessed as inhibition of parasite growth incubated for 5 days by hemocytometry; conditions: 120 h
[4] = Selectivity index, ratio of IC50 for rat L6 cells to IC50 for Trypanosoma brucei bloodstream forms; type: toxicity, cell-based; conditions: read-out: Ratio IC50
[5] = system: Trypanosoma brucei; experiment: Antitrypanosomal activity against Trypanosoma brucei bloodstream forms assessed as inhibition parasite growth at 5 ug/ml; type: functional
[6] = system: Trypanosoma brucei; experiment: Antitrypanosomal activity against Trypanosoma brucei relative to rimantadine; type: functional
[7] = system: Trypanosoma brucei; experiment: Antitrypanosomal activity against Trypanosoma brucei relative to amantadine; type: functional
[8] = system: Trypanosoma brucei; experiment: Antitrypanosomal activity against Trypanosoma brucei bloodstream form assessed as inhibition parasite growth

IC50 ([2]; Trypanosoma brucei, 427, 48 h) [µM]	IC90 ([2]; Trypanosoma brucei, 427, 48 h) [µM]	IC50 [2] [µM]	IC90 [2] [µM]	Compound	further results
0.09	0.155			O=C(CN1C(=O)CNC2(C1=O)C1CC3CC(C1)CC2C3)NO (stereo unspecified) [listing 1 of 2 here]	IC50 [1]: > 325 µM; IC50 [3]: 5.51 µM; IC90 [3]: 11.1 µM; selectivity ratio [4]: > 3600
				CN1CC(=O)NC(=O)C12C1CC3CC(C1)CC2C3 (stereo unspecified)	inhibition of growth at 5 µg/mL ([5]; read-out: GI): 40%
0.125	0.27			C[C@@H]1NC2(CCCCCCC2)C(=O)N(CC(=O)NO)C1=O [listing 1 of 2 here]	
		0.018	0.024	O=C(CN1C(=O)C(Cc2ccccc2)NC2(C1=O)C1CC3CC(C1)CC2C3)NO (racemic; form 2)	
				O=C1ON=C2C3CC4CC(C3)CC12C4	Ratio IC50 [6]: 3; Ratio IC50 [7]: 45
		0.162	0.327	CN1CC(=O)N(CC(=O)NO)C(=O)C12CCCCCCC2 [listing 1 of 2 here]	
				O=C1CNC2(C(=O)N1)C1CC3CC(C1)CC2C3 (stereo unspecified)	growth inhibition (GI) [5]: inactive
			0.014	O=C(CN1C(=O)[C@@H](Cc2ccccc2)NC2(C1=O)C1CC3CC(C1)CC2C3)NO (stereo partly specified) [listing 1 of 2 here]	
		0.405	0.909	C[C@@H]1NC2(C(=O)N(CC(=O)NO)C1=O)C1CC3CC(C1)CC2C3 (stereo partly specified) [listing 1 of 2 here]	
0.3	0.635			O=C(CN1C(=O)CNC2(CCCCCCC2)C1=O)NO [listing 1 of 2 here]	
0.193	0.328			CN1CC(=O)N(CC(=O)NO)C(=O)C12C1CC3CC(C1)CC2C3 (stereo unspecified) [listing 1 of 2 here]	IC50 [1]: 40.4 µM; IC50 [3]: 3.62 µM; IC90 [3]: 5.99 µM; selectivity ratio [4]: 210
0.0091				O=C(CN1C(=O)[C@@H](Cc2ccccc2)NC2(C1=O)C1CC3CC(C1)CC2C3)NO (stereo partly specified) [listing 2 of 2 here]	IC50 [1]: 11.6 µM; IC50 [8]: 0.106 µM; selectivity ratio [4]: 1300
0.158	0.3			CN1CC(=O)N(CC(=O)NO)C(=O)C12CCCCCCC2 [listing 2 of 2 here]	
		0.079	0.148	O=C(CN1C(=O)CNC2(C1=O)C1CC3CC(C1)CC2C3)NO (stereo unspecified) [listing 2 of 2 here]	
0.029	0.039			O=C(CN1C(=O)[C@H](Cc2ccccc2)NC2(CCCCCCC2)C1=O)NO [listing 1 of 2 here]	IC50 [1]: 93.8 µM; selectivity ratio [4]: 3200
0.285	0.673			CN1CC(=O)N(CC(=O)NO)C(=O)C12CCCCCC2 [listing 1 of 2 here]	
		0.134	0.276	C[C@@H]1NC2(C(=O)N(CC(=O)NO)C1=O)C1CC3CC(C1)CC2C3 (stereo partly specified) [listing 2 of 2 here]	
		0.311	0.717	CN1CC(=O)N(CC(=O)NO)C(=O)C12CCCCCC2 [listing 2 of 2 here]	
1.87	2.53			O=C(CN1C(=O)CNC2(CCCCCC2)C1=O)NO [listing 1 of 2 here]	
		0.0068	0.0115	O=C(CN1C(=O)[C@H](Cc2ccccc2)NC2(C1=O)C1CC3CC(C1)CC2C3)NO (stereo partly specified) [listing 1 of 2 here]	IC50 [1]: 10.4 µM; IC50 [8]: 0.332 µM; IC50 [3]: 0.21 µM; IC90 [3]: 0.36 µM; selectivity ratio [4]: 1500
		0.134	0.259	C[C@@H]1NC2(CCCCCCC2)C(=O)N(CC(=O)NO)C1=O [listing 2 of 2 here]	
		0.025	0.035	O=C(CN1C(=O)[C@H](Cc2ccccc2)NC2(CCCCCCC2)C1=O)NO [listing 2 of 2 here]	
		0.042	0.08	O=C(CN1C(=O)[C@H](Cc2ccccc2)NC2(C1=O)C1CC3CC(C1)CC2C3)NO (stereo partly specified) [listing 2 of 2 here]	
		0.266	0.495	O=C(CN1C(=O)CNC2(CCCCCCC2)C1=O)NO [listing 2 of 2 here]	
		0.34	0.622	CN1CC(=O)N(CC(=O)NO)C(=O)C12C1CC3CC(C1)CC2C3 (stereo unspecified) [listing 2 of 2 here]	
		1.15	1.71	O=C(CN1C(=O)CNC2(CCCCCC2)C1=O)NO [listing 2 of 2 here]	
0.017	0.026			O=C(CN1C(=O)C(Cc2ccccc2)NC2(C1=O)C1CC3CC(C1)CC2C3)NO (racemic; form 1)	IC50 [1]: 23.7 µM; IC50 [8]: 0.285 µM; selectivity ratio [4]: 1400
